Experimental data reported in ChEMBL document CHEMBL3877256, “Design, synthesis and evaluation of novel 2-amino-3-(naphth-2-yl)propanoic acid derivatives as potent inhibitors of platelet aggregation” (Eur J Med Chem, 2017).
pIC50: −log10 of the molar value.

Columns and labels:
[1] = target: T1, Integrin alpha-IIb/beta-3 (Homo sapiens, UniProt P05106+P08514); assay: Antagonist activity at GP2b/GP3a receptor in human platelet rich plasma assessed as inhibition of ADP-induced platelet aggregation at 50 uM preincubated for 1 min followed by ADP addition by aggregometric method relative to control
Outline: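 Human PRP from apheresis platelets, PPP from centrifugation at 3000r/min for 10 min used as reference. Compound in saline or 0.2% aqueous DMSO added to PRP, incubated 1 min, then ADP 20 μM (per table footnotes; methods list 10 μM) added. Light transmission aggregometry at 37°C, maximal aggregation vs PPP. Inhibition relative to control aggregation ratio. IC50 from at least four concentrations.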

[2] = tested on: Mus musculus; assay: Toxicity in ICR mouse assessed as bleeding time at 30 mg/kg, iv administered 30 mins prior to test by tail transection method; type: organism-based; settings: in vivo, 0.5 h
Outline: (§1)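 ICR mice dosed 30 min before test, saline as control. Anesthetized with 5% chloral hydrate i.p., kept at 37°C on a heating pad. 3-mm tail tip cut off and tail immersed in 37°C saline. Time until bleeding stopped for more than 5 s recorded, accumulated within 20 min. n=6.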

[3] = tested on: Rattus norvegicus; assay: Anti-thrombotic activity in Sprague-Dawley rat arterio-venous shunt thrombosis model assessed as reduction in thrombus weight at 10 mg/kg, iv pretreated for 15 mins followed by arteriovenous shunt thrombosis induction measured after 20 mins relative to control; type: functional; parameters: scale not given: the % may be the effect or the level left
Outline: (§2)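 SD rats of both sexes, 180~220 g, dosed by tail vein injection. After 15 min, anesthetized with 10% chloral hydrate (3 ml/kg i.p.). Shunt catheter placed between left jugular vein and right common carotid artery, opened 20 min. Thrombus dried at 60°C for 20 min and weighed without the thread. n=6.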

[4] = tested on: Mus musculus; assay: Toxicity in ICR mouse assessed as bleeding time at 3 mg/kg, iv administered 30 mins prior to test by tail transection method; type: organism-based; settings: in vivo, 0.5 h; outline: as §1
[5] = tested on: Mus musculus; assay: Toxicity in ICR mouse assessed as bleeding time at 15 mg/kg, iv administered 30 mins prior to test by tail transection method; type: organism-based; settings: in vivo, 0.5 h; outline: as §1
[6] = target: T1, Integrin alpha-IIb/beta-3; assay: Displacement of fibrinogen from human platelet GP2b/GP3a receptor after 2 hrs by ELISA
Outline: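 Plates coated overnight at 4°C with fibrinogen 10 µg/ml in 0.1 M carbonate pH 9.5, blocked with 1% BSA. Purified human platelet GPIIb/IIIa (20 µg/ml) added with samples for 2 h in Tris/NaCl/CaCl2/Tween buffer pH 7.5. Bound receptor detected with anti-β3 antibody (1 h, 37°C) and alkaline phosphatase conjugate with pNPP, A405. BSA-only wells subtracted. Triplicate.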

[7] = tested on: Rattus norvegicus; assay: Anti-thrombotic activity in iv dosed Sprague-Dawley rat arterio-venous shunt thrombosis model assessed as reduction in thrombus weight pretreated for 15 mins followed by arteriovenous shunt thrombosis induction measured after 20 mins; type: functional, organism-based; outline: as §2

| Structure (SMILES) | inhibition [1] | also measured |
| --- | --- | --- |
| O=C(O)C(Cc1ccc2cc(OCCCCN3CCNCC3)ccc2c1)NS(=O)(=O)c1ccc(Br)cc1 (racemic) | 91.2% | – |
| N=C(N)c1ccc(COc2ccc3cc(CC(NC(=O)c4ccc([N+](=O)[O-])cc4)C(=O)O)ccc3c2)cc1 (racemic) | > 99.5% | – |
| CCCCS(=O)(=O)NC(Cc1ccc2cc(OCc3ccc(C(=N)N)cc3)ccc2c1)C(=O)O (racemic) | > 99.5% | – |
| COc1ccc(S(=O)(=O)NC(Cc2ccc3cc(OCc4ccc(C(=N)N)cc4)ccc3c2)C(=O)O)cc1 (racemic) | 21.5% | – |
| N=C(N)c1ccc(COc2ccc3cc(CC(NC(=O)c4ccc(F)cc4)C(=O)O)ccc3c2)cc1 (racemic) | 23.3% | – |
| O=C(O)C(Cc1c[nH]c2ccc(OCCCCC3CCNCC3)cc12)NS(=O)(=O)c1ccc(Br)cc1 (stereo not drawn) | 38.1% | – |
| CCCC(=O)NC(Cc1ccc2cc(OCc3ccc(C(=N)N)cc3)ccc2c1)C(=O)O (racemic) | > 99.5% | – |
| Cl.O=C(O)C(Cc1ccc2cc(OCCCN3CCNCC3)ccc2c1)NS(=O)(=O)c1ccccc1 (racemic) | – | Time [2]: 9.28 min; Activity [3]: 40%; Time [4]: 6.72 min; Time [5]: 8.63 min; pIC50 [6]: 7.10; inhibition [6]: Dose-dependent effect; Activity [7]: Dose-dependent effect |
| O=C(O)C(Cc1ccc2cc(OCCN3CCNCC3)ccc2c1)NS(=O)(=O)c1ccc(Br)cc1 (racemic) | 97.3% | – |
| N=C(N)c1ccc(COc2ccc3cc(CC(NS(=O)(=O)c4ccc([N+](=O)[O-])cc4)C(=O)O)ccc3c2)cc1 (racemic) | 62.9% | – |
| Cc1ccc(S(=O)(=O)NC(Cc2ccc3cc(OCc4ccc(C(=N)N)cc4)ccc3c2)C(=O)O)cc1 (racemic) | > 99.5% | – |
| O=C(O)C(Cc1ccc2cc(OCCC3CCNCC3)ccc2c1)NS(=O)(=O)c1ccc(Br)cc1 (racemic) | < 5% | – |
| O=C(O)C(Cc1ccc2cc(OCCCN3CCNCC3)ccc2c1)NS(=O)(=O)c1ccc(Br)cc1 (racemic) | 99.1% | – |
| N=C(N)c1ccc(COc2ccc3cc(CC(NC(=O)c4ccccc4)C(=O)O)ccc3c2)cc1 (racemic) | 49.4% | – |
| O=C(O)C(Cc1ccc2cc(OCC3CCNCC3)ccc2c1)NS(=O)(=O)c1ccc(Br)cc1 (racemic) | < 5% | – |
| N=C(N)c1ccc(COc2ccc3cc(CC(NS(=O)(=O)c4ccc(Br)cc4)C(=O)O)ccc3c2)cc1 (racemic) | 50.2% | – |
| O=C(O)C(Cc1ccc2cc(OCCCC3CCNCC3)ccc2c1)NS(=O)(=O)c1ccc(Br)cc1 (racemic) | < 5% | – |
| N=C(N)c1ccc(COc2ccc3cc(CC(NS(=O)(=O)c4ccccc4)C(=O)O)ccc3c2)cc1 (racemic) | > 99.5% | pIC50 [6]: 5.88; inhibition [6]: Dose-dependent effect |
| N=C(N)c1ccc(COc2ccc3cc(CC(NC(=O)c4cccc(F)c4)C(=O)O)ccc3c2)cc1 (racemic) | 49.7% | – |
| COc1ccc(C(=O)NC(Cc2ccc3cc(OCc4ccc(C(=N)N)cc4)ccc3c2)C(=O)O)cc1 (racemic) | 32.4% | – |
